The values below come from ChEMBL document CHEMBL3352336, “Discovery libraries targeting the major enzyme classes: the serine hydrolases” (Bioorg Med Chem Lett, 2014).

As a reminder, the Ki is a measure of affinity in units of concentration, obtained from inhibition or displacement.

Series [1] is described as follows: Retention time of the compound. In kind it is physicochemical.
Series [2] addresses T1, Fatty-acid amide hydrolase 1 (Rattus norvegicus, UniProt P97612).
T1 sequence (P97612 whole entry): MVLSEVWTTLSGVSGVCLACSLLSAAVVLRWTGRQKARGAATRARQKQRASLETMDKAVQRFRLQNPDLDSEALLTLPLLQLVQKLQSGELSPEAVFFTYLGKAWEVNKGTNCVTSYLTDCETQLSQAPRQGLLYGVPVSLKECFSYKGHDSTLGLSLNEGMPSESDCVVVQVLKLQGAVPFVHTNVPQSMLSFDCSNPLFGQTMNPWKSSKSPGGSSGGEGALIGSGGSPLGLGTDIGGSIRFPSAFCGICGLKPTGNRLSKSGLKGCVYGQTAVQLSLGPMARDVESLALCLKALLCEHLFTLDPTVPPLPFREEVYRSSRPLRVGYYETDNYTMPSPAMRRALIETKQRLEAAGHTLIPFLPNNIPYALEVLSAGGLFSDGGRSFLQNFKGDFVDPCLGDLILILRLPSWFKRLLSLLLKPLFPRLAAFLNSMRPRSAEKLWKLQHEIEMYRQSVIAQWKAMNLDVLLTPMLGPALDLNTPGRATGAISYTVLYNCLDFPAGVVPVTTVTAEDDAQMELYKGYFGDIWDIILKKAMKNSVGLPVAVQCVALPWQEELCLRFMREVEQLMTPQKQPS
In words: Inhibition of recombinant rat FAAH preincubated for 3 hrs. Summed up:
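Recombinant FAAH (rFAAH) was preincubated with the inhibitor for 3 h before activity was measured. Results are reported as an apparent Ki in nM.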

`O=C(N1CCN(Cc2ccc(OCc3ccccc3)cc2)CC1)n1cccn1` returned a Retention_time in series [1] of 3.929 min. In addition, the Ki in series [2] was found to be 10 nM.
For `CC(C)(C)OC(=O)N1CCN(C(=O)n2cc(C#N)cn2)CC1` the same measures were 3.946 min and 55 nM.
For the molecule `N#Cc1cnn(C(=O)Cc2ccc3ccccc3c2)c1`, the Retention_time in series [1] turned out to be 3.906 min.
Still for that read-out and setting: with `O=C(NCCCc1ccccc1)n1cccn1` the figure was 3.989 min.
Molecule `O=C(NCCCCc1ccccc1)n1cccn1` registered a Retention_time in series [1] of 3.955 min. Besides, the inhibition constant (Ki) in series [2] was 290 nM.
Take `O=C(NCCCCCc1ccccc1)n1cccn1`: the Retention_time in series [1] came out at 4.011 min.
Still for that read-out and setting: in the case of `Cc1cnn(C(=O)OCc2ccc3ccccc3c2)c1` it was 3.998 min; in that of `O=C(NCc1ccc(-c2ccccc2)cc1)n1cccn1`, 3.944 min; in that of `Cc1ccc(COC(=O)n2cccn2)cc1`, 4.1 min.
Regarding `O=C(N1CCN(Cc2ccccc2)CC1)n1cccn1`, in series [1], the Retention_time is given as 3.894 min. Besides, the Ki in series [2] is 180 nM.
For `Cc1ccc(CNC(=O)n2cccn2)cc1`, the Retention_time in series [1] stood at 4.104 min.
Molecule `O=C(OCc1ccc2ccccc2c1)n1cccn1` showed a Retention_time in series [1] of 4.008 min.
On the same count and under the same terms, in the case of `O=C(Nc1ccc2ccccc2c1)n1cccn1` it was 3.895 min; in that of `N#Cc1cnn(C(=O)NCc2ccc(-c3ccccc3)cc2)c1`, 3.897 min.
`Cc1cnn(C(=O)N2CCCCC2)c1`: the Retention_time in series [1] amounted to 3.933 min. In addition, the Ki in series [2] was above 1000 nM.
For `O=C(N1CCN(Cc2ccc(-c3ccccc3)cc2)CC1)n1cccn1` the same measures were 3.897 min and 12 nM.
For `Cc1cnn(C(=O)N2CCN(Cc3ccccc3)CC2)c1` the same measures were 4.201 min and 250 nM.
In the case of `O=C(Cc1ccc2ccccc2c1)n1cccn1`, the Retention_time in series [1] is recorded as 3.788 min.
On the same count and under the same terms, in the case of `Cc1ccc(CNC(=O)n2cc(C)cn2)cc1` it was 4.11 min.
`O=C(OCCCc1ccccc1)n1cccn1` showed a Retention_time in series [1] of 3.669 min.
Regarding `O=C(OCc1ccc(OCc2ccccc2)cc1)n1cccn1`, the Retention_time in series [1] was determined as 3.905 min.
Take `Cc1cnn(C(=O)N2CCN(Cc3ccc(-c4ccccc4)cc3)CC2)c1`: the Retention_time in series [1] is recorded as 3.899 min. In series [2], the Ki was 170 nM.
With `N#Cc1cnn(C(=O)NCc2ccc(OCc3ccccc3)cc2)c1`, the Retention_time in series [1] was determined as 3.877 min.
Still for that read-out and setting: in the case of `Cc1cnn(C(=O)N(C)CCN(C)C(=O)OC(C)(C)C)c1` it was 3.969 min; in that of `CN(CCN(C)C(=O)n1cccn1)C(=O)OC(C)(C)C`, 3.884 min.
The same measure, in the same setting: with `N#Cc1cnn(C(=O)OCCCCCc2ccccc2)c1` the figure was 4.274 min.
Molecule `Cc1cnn(C(=O)N2CCN(C(=O)OC(C)(C)C)CC2)c1` had a Retention_time in series [1] of 3.784 min. The Ki in series [2] was 850 nM.
Consider `N#Cc1cnn(C(=O)Nc2ccc3ccccc3c2)c1`, for which the Retention_time in series [1] came to 3.965 min.
On the same count and under the same terms, in the case of `N#Cc1cnn(C(=O)OCc2ccc(OCc3ccccc3)cc2)c1` it was 3.912 min; in that of `Cc1cnn(C(=O)Nc2ccc3ccccc3c2)c1`, 3.9 min; in that of `CC(C)(C)OC(=O)N1CCCN(C(=O)n2cc(C#N)cn2)CC1`, 3.792 min.
Still for that read-out and setting: in the case of `Cc1cnn(C(=O)Cc2ccc(-c3ccccc3)cc2)c1` it was 3.467 min; in that of `Cc1cnn(C(=O)OCCCCCc2ccccc2)c1`, 4.104 min; in that of `N#Cc1cnn(C(=O)OCc2ccc(-c3ccccc3)cc2)c1`, 4.103 min.
`O=C(CCCCCc1ccccc1)n1cccn1`: in series [1], the Retention_time came to 4.199 min. Moreover, the Ki in series [2] was above 5000 nM.
In turn, `Cc1cnn(C(=O)NCCCc2ccccc2)c1` gave a Retention_time in series [1] of 3.616 min.
In series [1], `N#Cc1cnn(C(=O)OCCCCc2ccccc2)c1` had a Retention_time of 3.762 min. In series [2], the inhibition constant (Ki) came to 210 nM.
`Cc1cnn(C(=O)N2CCCN(C(=O)OC(C)(C)C)CC2)c1` displayed a Retention_time in series [1] of 3.959 min.
In the case of `Cc1cnn(C(=O)NCCCCc2ccccc2)c1`, the Retention_time in series [1] came to 3.713 min. The Ki in series [2] turned out to be 550 nM.
On to `N#Cc1cnn(C(=O)CCCCc2ccccc2)c1`, for which, in series [1], the Retention_time came to 3.702 min.
Still for that read-out and setting: with `N#Cc1cnn(C(=O)OCc2ccc(Oc3ccccc3)cc2)c1` the figure was 3.92 min.
Regarding `Cc1cnn(C(=O)CCCCCc2ccccc2)c1`, the Retention_time in series [1] is listed as 4.2 min. Further, in series [2], the Ki is above 5000 nM.
`O=C(Oc1ccc2ccccc2c1)n1cccn1`: the Retention_time in series [1] is 3.96 min.
`CC(C)(C)OC(=O)N1CCN(C(=O)n2cccn2)CC1` displayed a Retention_time in series [1] of 3.92 min. The inhibitory constant (Ki) in series [2] stood at 340 nM.
With `N#Cc1cnn(C(=O)NCCCCc2ccccc2)c1`, in series [1], the Retention_time was 3.746 min. In addition, the Ki in series [2] was determined as 42 nM.
In the case of `Cc1cnn(C(=O)OCCCc2ccccc2)c1`, the Retention_time in series [1] is 3.69 min.
Still for that read-out and setting: in the case of `Cc1cnn(C(=O)Cc2ccc3ccccc3c2)c1` it was 3.992 min.
On to `O=C(N1CCCCC1)n1cccn1`, for which the Retention_time in series [1] came out at 3.484 min. Moreover, in series [2], the Ki is 750 nM.
The molecule `Cc1cnn(C(=O)Oc2ccc3ccccc3c2)c1` returned a Retention_time in series [1] of 3.954 min.
Molecule `N#Cc1cnn(C(=O)CCCCCc2ccccc2)c1` registered a Retention_time in series [1] of 3.998 min. For the same molecule, the inhibition constant Ki in series [2] was above 5000 nM.
Take `CC(C)(C)OC(=O)N1CCCN(C(=O)n2cccn2)CC1`: the Retention_time in series [1] is 3.518 min.
As to `N#Cc1cnn(C(=O)N2CCCCC2)c1`, the Retention_time in series [1] was determined as 3.824 min. Further, in series [2], the Ki was 80 nM.
On to `Cc1cnn(C(=O)OCc2ccc(OCc3ccccc3)cc2)c1`, for which the Retention_time in series [1] was found to be 3.91 min.
Same read-out and setting: with `N#Cc1cnn(C(=O)NCCCCCc2ccccc2)c1` the figure was 4.125 min.
The same measure, in the same setting: in the case of `N#Cc1cnn(C(=O)Cc2ccc(-c3ccccc3)cc2)c1` it was 3.977 min; in that of `O=C(OCCCCCc1ccccc1)n1cccn1`, 4.159 min.
As for `N#Cc1cnn(C(=O)N2CCN(Cc3ccccc3)CC2)c1`, in series [1], the Retention_time is reported as 3.899 min. For the same molecule, in series [2], the inhibition constant Ki worked out at 75 nM.
In series [1], `O=C(Cc1ccc(-c2ccccc2)cc1)n1cccn1` had a Retention_time of 4.1 min.
On the same count and under the same terms, in the case of `N#Cc1cnn(C(=O)NCc2ccc(Oc3ccccc3)cc2)c1` it was 4.022 min; in that of `N#Cc1cnn(C(=O)OCc2ccc3ccccc3c2)c1`, 3.689 min.
The same measure, in the same setting: with `O=C(NCc1ccc2ccccc2c1)n1cccn1` the figure was 4.106 min; with `Cc1cnn(C(=O)OCc2ccc(-c3ccccc3)cc2)c1`, 4.102 min.
Same read-out and setting: in the case of `O=C(CCCCc1ccccc1)n1cccn1` it was 3.977 min.
For `N#Cc1cnn(C(=O)N2CCN(Cc3ccc(OCc4ccccc4)cc3)CC2)c1`, in series [1], the Retention_time stood at 3.787 min. The Ki in series [2] was found to be 0.16 nM.
`O=C(NCc1ccc(Oc2ccccc2)cc1)n1cccn1` had a Retention_time in series [1] of 3.987 min.
In series [1], `Cc1ccc(COC(=O)n2cc(C)cn2)cc1` returned a Retention_time of 4.122 min.
On to `N#Cc1cnn(C(=O)N2CCN(Cc3ccc(-c4ccccc4)cc3)CC2)c1`, for which the Retention_time in series [1] is listed as 3.877 min. Besides, in series [2], the Ki came out at 0.19 nM.
`Cc1cnn(C(=O)NCc2ccc(Oc3ccccc3)cc2)c1`: in series [1], the Retention_time amounted to 3.992 min.
Still for that read-out and setting: in the case of `N#Cc1cnn(C(=O)NCc2ccc3ccccc3c2)c1` it was 4.14 min; in that of `CN(CCN(C)C(=O)n1cc(C#N)cn1)C(=O)OC(C)(C)C`, 3.791 min; in that of `Cc1ccc(CNC(=O)n2cc(C#N)cn2)cc1`, 3.97 min.
Still for that read-out and setting: with `Cc1cnn(C(=O)NCc2ccc3ccccc3c2)c1` the figure was 4.243 min; with `Cc1cnn(C(=O)NCCCCCc2ccccc2)c1`, 4.178 min.
Same read-out and setting: in the case of `Cc1cnn(C(=O)NCc2ccc(-c3ccccc3)cc2)c1` it was 3.907 min.
As to `O=C(NCc1ccc(OCc2ccccc2)cc1)n1cccn1`, in series [1], the Retention_time is listed as 3.896 min.
The molecule `Cc1cnn(C(=O)N2CCN(Cc3ccc(OCc4ccccc4)cc3)CC2)c1` displayed a Retention_time in series [1] of 3.899 min. Further, the Ki in series [2] is 100 nM.
With `O=C(OCc1ccc(-c2ccccc2)cc1)n1cccn1`, in series [1], the Retention_time is 3.999 min.
On the same count and under the same terms, with `N#Cc1cnn(C(=O)OCCCc2ccccc2)c1` the figure was 3.927 min.
`Cc1cnn(C(=O)OCCCCc2ccccc2)c1` returned a Retention_time in series [1] of 3.988 min. In addition, the Ki in series [2] was above 5000 nM.
In turn, `N#Cc1cnn(C(=O)NCCCc2ccccc2)c1` showed a Retention_time in series [1] of 3.915 min.
As for `Cc1cnn(C(=O)NCc2ccc(OCc3ccccc3)cc2)c1`, in series [1], the Retention_time came to 3.876 min.
The same measure, in the same setting: in the case of `Cc1cnn(C(=O)OCc2ccc(Oc3ccccc3)cc2)c1` it was 3.899 min.
For the molecule `Cc1ccc(COC(=O)n2cc(C#N)cn2)cc1`, the Retention_time in series [1] is on record as 3.988 min.
In the case of `Cc1cnn(C(=O)CCCCc2ccccc2)c1`, the Retention_time in series [1] was 3.687 min.
In turn, `O=C(OCc1ccc(Oc2ccccc2)cc1)n1cccn1` displayed a Retention_time in series [1] of 3.989 min.
The same measure, in the same setting: in the case of `N#Cc1cnn(C(=O)Oc2ccc3ccccc3c2)c1` it was 3.9 min.
